Assay outcomes deposited in PubChem BioAssay by several laboratories.
ROMK mod = human ROMK K+ channel modulation, primary screen. P48048. Tet-inducible ROMK, thallium flux fluorescence; actives lie on both sides. actives 2% (n = 130,000). B-score at 10 µM. AID 1918;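 active = signal ratio slope over the read window, or its plate-corrected B-score, at least 3 SD from the plate mean, either direction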;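 note: B-score of the F/F0 ratio slope over 7 to 12 s after thallium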
Target sequence (P48048 whole entry, looked up): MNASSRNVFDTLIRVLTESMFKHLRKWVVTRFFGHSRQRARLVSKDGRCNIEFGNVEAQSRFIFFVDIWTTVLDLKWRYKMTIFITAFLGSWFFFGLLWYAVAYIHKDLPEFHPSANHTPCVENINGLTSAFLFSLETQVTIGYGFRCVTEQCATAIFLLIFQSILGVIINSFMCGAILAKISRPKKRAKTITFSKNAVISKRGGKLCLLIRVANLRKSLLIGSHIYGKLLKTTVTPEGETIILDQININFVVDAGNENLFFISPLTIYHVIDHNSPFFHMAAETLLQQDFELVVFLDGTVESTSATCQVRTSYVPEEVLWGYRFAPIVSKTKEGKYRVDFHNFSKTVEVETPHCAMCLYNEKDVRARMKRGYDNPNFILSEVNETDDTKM
MT stabilize HCS = microtubule stabilization, imaging screen. HeLa tubulin immunostaining HCS, 24 h; share of cells brighter than vehicle mean+2SD. % tubulin-high responders, % at 10 µM. actives 0.83% (n = 200,000). AID 2205;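 active = plate Z-score above 3 for both tubulin-high and condensed-nucleus cell shares, with cell loss under 80%, at 10 µM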;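 note: anti alpha tubulin signal scored within the nucleus-defined area of each cell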
bCat nuc transl = beta-catenin nuclear translocation modulation; HeLa beta-catenin nuclear translocation, immunofluorescence imaging; actives 0.3% (n = 190,000); nuclear translocation activity, % at 5 µM;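 active = nuclear translocation activity above 50% at 5 µM, with a well cell count of 50 or more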;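 note: per-cell ratio of nuclear to cytoplasmic median beta-catenin stain intensity; plate controls were DMSO negative control for no effect and GSK-3 inhibitor IX positive control for full effect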
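System: HeLa cells, endogenous beta-catenin; compound dosing: 5 µM primary single dose, 0.1% DMSO, 0.02–20 µM confirmation series; incubation: 24 h compound exposure at 37°C, 5% CO2; signal: beta-catenin immunofluorescence imaging with DAPI; evaluation: % activation, nuclear-to-cytoplasmic median beta-catenin signal ratio per cell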
ROMK hit retest = retested hit modulating human ROMK potassium channel | shares compounds with ROMK mod | ROMK thallium flux, fluorescence ratio; stronger effect = lower value | normalized thallium flux (F/F0 slope) at 10 µM | actives 54% (n = 3,000);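 active = Flux at 10 µM at least 3 SD below or above vehicle control mean in one or both replicates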
* = called active by the depositor; ? = inconclusive; / = no result shown. Shown are actives, neighbours in structure and some others; about 1.9% of the full set was active somewhere.

SMILES	ROMK mod	MT stabilize HCS	bCat nuc transl	ROMK hit retest
COc1ccc(OC)c(C(=O)c2coc3ccc(OC(C)=O)cc23)c1	0.86	5	-1	/
COc1ccc(NC(=O)C2CCCN2S(=O)(=O)c2cccc3cccnc23)c(OC)c1 (configuration not stated)	/	3	-1	/
C=CCN=c1scc(-c2ccco2)n1/N=C/c1ccc(O)c(O)c1O	/	/	2	/
CNC(=O)c1nnsc1S(=O)c1ccc(Cl)cc1 (configuration not stated)	-8.8*	4	-2	0.049*
CCOC(=O)c1c(C)n(C)c2ccc(O)c(CN3CCCCC3)c12	-2.5	2	0	/
Cc1c(CCOC(=O)c2cc([N+](=O)[O-])cc([N+](=O)[O-])c2)sc[n+]1CC(=O)c1ccccc1	-0.54	4	0	/
Cc1ccccc1Nc1cccc2nonc12	-0.94	1	3	/
CC(=O)c1c(C)[nH]c(C(=O)OCCCCN2C(=O)c3ccccc3C2=O)c1C	/	1	-2	0.061*
Cc1ccc(N2C(=O)N(CC(=O)Nc3ccc(C)c(C)c3[N+](=O)[O-])C(=O)C2C)cc1 (configuration not stated)	0.087	6	-4	/
CCOC(=O)CN1C(=O)N[C@H](c2ccc(Br)cc2)C(C(C)=O)=C1C	0.03	4	/	/
NC(=O)c1cnn(-c2cc(Oc3ccccc3)ncn2)c1N	/	1	0	/
COc1ccccc1/C=N/N1C(=O)C(CC(=O)Nc2ccc([N+](=O)[O-])cc2OC)SC1=Nc1cccc(C)c1C (configuration not stated)	2.7*	19*	0	0.089
Cn1cnnc1Sc1ccc(/C=C(\CC(=O)O)c2nc3ccccc3s2)cc1[N+](=O)[O-]	/	/	-3	/
COC(=O)C1C(=O)C2=C(CC1C)Nc1ccccc1NC2c1cccs1 (configuration not stated)	0.52	2	-2	/
CCCn1c(=O)c2c(C(=O)OCC)cc(-c3ccco3)nc2n(CCC)c1=O	-3.8*	3	-4	0.064*
COc1ccc(N2CCN(C(=O)c3ccc(N(C)S(=O)(=O)c4ccc(OC)cc4)cc3)CC2)cc1	-14*	4	0	?
CC(C)NC(=O)/C(C#N)=C/c1cccc(NC(=O)c2ccccc2Cl)c1	/	4	-2	/
CCN(C#N)c1nc(NC(C)C)nc(NC(C)(C)C)n1	-7.8*	2	0	0.077
O=C(COC(=O)C1(c2cccc(F)c2)CCCC1)NCc1ccc2c(c1)OCO2	/	3	3	/
CCOC(=O)CN(C(=O)CNC(=O)c1cccs1)C(C(=O)NC1CCCCC1)c1cccs1 (configuration not stated)	/	3	3	0.075
CCc1c(C(=O)Nc2ccncc2)csc1C	-1.3	3	1	/
O=C(COc1ccc(S(=O)(=O)NC2CCCCC2)cc1Cl)N1CCN(c2ccccc2)CC1	0.46	1	-9	/
CCOC(=O)CNC(=O)c1ccc2[nH]c3ccccc3c2c1	0.22	3	-1	/
CCOC(=O)C1(Cc2ccccc2C(F)(F)F)CCN(C2CCN(C(C)=O)CC2)CC1	0.96	2	0	/
S=c1nc(C2CC2)[nH]c2ccccc12	/	5	-1	/
SMILES	ROMK mod	MT stabilize HCS	bCat nuc transl	ROMK hit retest
N#Cc1ccc(-c2cccnc2)nc1SCc1ccc(Cl)c(Cl)c1	/	3	1	/
CC1(C)CC(=O)C2=C(C1)N(c1ccc(F)cc1)C(=O)CC2c1ccsc1 (configuration not stated)	/	6	/	/
CN(CCC#N)C(=O)COC(=O)c1cc(Cl)cc(Cl)c1N	0.3	4	0	/
Cc1ccc(CSc2nc3ccccc3cc2C=O)cc1	/	21*	-2	0.1*
Cc1oc2cc(O)ccc2c(=O)c1-c1nncn1-c1ccccc1	-4.6*	1	0	0.049*
CCC1NC(=S)NC(C)=C1C(=O)c1ccccc1 (configuration not stated)	0.046	2	3	/
O=C(COC(=O)c1cc(-c2ccc(F)cc2)nc2ccccc12)NCC1CCCO1 (configuration not stated)	-4.4*	4	-1	0.066*
CCCn1c(N)c(N(CCOC)C(=O)/C=C/c2ccc(C(=O)OC)cc2)c(=O)[nH]c1=O	-0.42	4	0	/
CCCN(CCC)C(=O)CSc1nc2c(sc(=S)n2-c2ccc(OCC)cc2)c(=O)[nH]1	-1.1	1	-2	/
CCOC(=O)N/N=C(\C)c1ccc(-n2cnnn2)cc1	0.34	2	-1	/
